Assay results as given in ChEMBL document CHEMBL1135661, “Design of noncovalent inhibitors of human cathepsin L. From the 96-residue proregion to optimized tripeptides” (J Med Chem, 2002).
Peptide text beside a SMILES is read from it. * marks the point of attachment. Phenylacetyl(4-Ph) = O=C(Cc1ccc(-c2ccccc2)cc1)*

Key:
Procathepsin L = Procathepsin L (Homo sapiens, UniProt P07711); experiment: Inhibitory activity against human Cathepsin L
Cathepsin B = Cathepsin B (Homo sapiens, UniProt P07858); experiment: Specificity of Cathepsin B inhibition by the compound
In short: (§1)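 Recombinant human cathepsins B and K were expressed in Pichia pastoris and stored inhibited with MMTS or HgCl2 (B at 4 °C, K at −80 °C). Both were reactivated with 2 mM DTT and E-64 titrated. Cbz-Phe-Arg-MCA was kept well below KM, at 25 °C, pH 6.0 (50 mM phosphate, 5 mM EDTA, 0.2 M NaCl, 3% DMSO). Read-out was fluorescence at 380/440 nm. Ki came from 1/vs vs [I] plots or slow-binding analysis.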

Cathepsin K = biological target: T1, Cathepsin K (Homo sapiens, UniProt P43235); experiment: Specificity of Cathepsin K inhibition by the compound; in short: as §1
T1 sequence (P43235 whole entry): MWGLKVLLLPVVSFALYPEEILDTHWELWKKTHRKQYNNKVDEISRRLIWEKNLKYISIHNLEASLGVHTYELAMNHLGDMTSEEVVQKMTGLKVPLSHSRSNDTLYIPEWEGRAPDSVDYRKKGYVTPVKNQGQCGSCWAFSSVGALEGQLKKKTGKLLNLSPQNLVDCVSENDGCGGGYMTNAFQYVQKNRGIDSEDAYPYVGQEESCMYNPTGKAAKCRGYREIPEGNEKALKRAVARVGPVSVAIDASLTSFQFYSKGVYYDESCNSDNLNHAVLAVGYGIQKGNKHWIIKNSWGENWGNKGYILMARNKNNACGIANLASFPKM

Chain of Procathepsin L (P07711 whole entry): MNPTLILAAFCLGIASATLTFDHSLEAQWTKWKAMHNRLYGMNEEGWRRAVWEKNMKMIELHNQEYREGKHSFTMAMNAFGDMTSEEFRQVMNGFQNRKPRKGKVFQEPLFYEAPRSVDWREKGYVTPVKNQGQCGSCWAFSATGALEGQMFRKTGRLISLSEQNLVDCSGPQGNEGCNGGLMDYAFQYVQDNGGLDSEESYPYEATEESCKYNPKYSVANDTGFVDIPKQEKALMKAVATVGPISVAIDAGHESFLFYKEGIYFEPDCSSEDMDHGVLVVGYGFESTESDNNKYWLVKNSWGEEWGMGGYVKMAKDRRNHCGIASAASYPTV

Ki (Procathepsin L) | Ki (Cathepsin B) | Ki (Cathepsin K) | Structure (SMILES)
210 nM |  |  | CC[C@H](NC(=O)[C@H](CCCN=C(N)N)NC(=O)[C@H](CS)NC(=O)Cc1ccc(-c2ccccc2)cc1)C(=O)NCCc1ccccc1
170 nM |  |  | N=C(N)NCCC[C@@H](NC(=O)[C@H](CS)NC(=O)Cc1ccc(-c2ccccc2)cc1)C(=O)N[C@@H](Cc1ccccc1)C(=O)N[C@@H](Cc1ccccc1)C(N)=O (stereo in doubt; 4)
> 100000 nM |  |  | CSCC[C@H](NC(C)=O)C(=O)N[C@@H](CC(N)=O)C(=O)NCC(=O)N[C@@H](Cc1ccccc1)C(=O)N[C@@H](CCC(N)=O)C(N)=O (Ac-MNGFQ-NH2)
38000 nM |  |  | NC(=O)C[C@H](NC(=O)Cc1ccc(-c2ccccc2)cc1)C(=O)N[C@H](CCCN=C(N)N)C(=O)N[C@@H](Cc1ccccc1)C(=O)NC(Cc1ccccc1)C(N)=O (some centres not stated)
160 nM |  |  | N=C(N)NCCC[C@H](NC(=O)[C@H](CS)NC(=O)Cc1ccc(-c2ccccc2)cc1)C(=O)N[C@@H](CC1CCCCC1)C(=O)NCCc1ccccc1

The remaining lines, values behind:

Structure (SMILES) | Ki (Procathepsin L) | Ki (Cathepsin B) | Ki (Cathepsin K)
N=C(N)NCCC[C@H](NC(=O)[C@H](CS)NC(=O)Cc1ccc(-c2ccccc2)cc1)C(=O)N[C@@H](Cc1ccc2ccccc2c1)C(=O)NCCc1ccccc1 | 160 nM |  | 
N=C(N)NCCC[C@H](NC(=O)[C@H](CS)NC(=O)Cc1ccc(-c2ccccc2)cc1)C(=O)N[C@@H](Cc1ccc(-c2ccccc2)cc1)C(=O)NCCc1ccccc1 | 270 nM |  | 
CSC[C@@H](NC(=O)Cc1ccc(-c2ccccc2)cc1)C(=O)N[C@@H](CCCN=C(N)N)C(=O)N[C@@H](CC(C)C)C(=O)NCCc1ccccc1 | 270 nM |  | 
N=C(N)NCCC[C@H](NC(=O)[C@H](CS)NC(=O)Cc1ccc(-c2ccccc2)cc1)C(=O)N[C@@H](Cc1c[nH]c2ccccc12)C(=O)NCCc1ccccc1 | 67 nM | 560 nM | 1000 nM
CSC[C@H](NC(=O)Cc1ccc(-c2ccccc2)cc1)C(=O)NCC(=O)N[C@@H](Cc1ccccc1)C(=O)N[C@@H](Cc1ccccc1)C(N)=O ({Phenylacetyl(4-Ph)}-C(Me)GFF-NH2) | 930 nM |  | 
N=C(N)NCCC[C@H](NC(=O)[C@H](CCCN=C(N)N)NC(=O)[C@H](CS)NC(=O)Cc1ccc(-c2ccccc2)cc1)C(=O)NCCc1ccccc1 | 3900 nM |  | 
N=C(N)NCCC[C@@H](NC(=O)[C@H](CO)NC(=O)Cc1ccc(-c2ccccc2)cc1)C(=O)N[C@@H](Cc1ccccc1)C(=O)N[C@@H](Cc1ccccc1)C(N)=O | 74000 nM |  | 
N=C(N)NCCC[C@H](NC(=O)[C@H](CS)NC(=O)Cc1ccc(-c2ccccc2)cc1)C(=O)N[C@@H](Cc1ccc(O)cc1)C(=O)NCCc1ccccc1 |  | 15000 nM | 2900 nM
CSCC[C@H](NC(=O)[C@H](CCCN=C(N)N)NC(=O)[C@@H](CSC)NC(=O)Cc1ccc(-c2ccccc2)cc1)C(=O)NCCc1ccccc1 | 240 nM |  | 
